Values after ≈ are worked out from the molar mass of the structure shown. Active and inactive are the calls of the source. No cut-off for these calls is given here.
Key:
[1] = tested on: Acinetobacter baumannii; assay: Antibacterial activity against Acinetobacter baumannii HUMC1 cultured in RPMI 1640 medium supplemented with 10% FCS assessed as bacterial growth inhibition incubated for 20 hrs by CLSI based microbroth dilution method; format: functional; conditions: Acinetobacter baumannii
Outline: (§1)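 CLSI broth microdilution in RPMI 1640 + 10% FCS in place of CAMHB. Compounds in 2-fold dilution series; inoculum 5×10^5 CFU/mL. Plates held static at 35 °C for 20 h. MIC read visually as the lowest concentration with no visible growth. […] is the reciprocal of this MIC.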

[2] = tested on: Staphylococcus aureus; assay: Antibacterial activity against Staphylococcus aureus USA300 UAMS-1625 assessed as fold reduction in MIC incubated for 20 hrs by CLSI based microbroth dilution method relative to rifabutin; format: functional
Outline: (§2)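 CLSI broth microdilution in CAMHB against S. aureus USA300 UAMS-1625. Compounds in 2-fold dilution series; inoculum 5×10^5 CFU/mL. Incubated without shaking at 35 °C for 20 h. MIC read visually as the lowest concentration preventing visible growth. Fold changes are relative to the rifabutin MIC.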

[3] = tested on: Acinetobacter baumannii; assay: Antibacterial activity against Acinetobacter baumannii HUMC1 harboring FhuE deletion mutant assessed as bacterial growth inhibition incubated for 20 hrs by CLSI based microbroth dilution method; format: functional
Outline: (§3)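 Microbroth dilution per CLSI in RPMI 1640 + 10% FCS (in place of CAMHB). Compounds as 2-fold serial dilutions; inoculum 5×10^5 CFU/mL of previously described HUMC1-derived mutant strains. Incubated static at 35 °C for 20 h. MIC read visually as lowest concentration preventing visible growth.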

[4] = tested on: Staphylococcus aureus; assay: Antibacterial activity against Staphylococcus aureus USA300 UAMS-1625 assessed as fold increase in MIC incubated for 20 hrs by CLSI based microbroth dilution method relative to rifabutin; format: functional; outline: as §2
[5] = tested on: Acinetobacter baumannii; assay: Antibacterial activity against Acinetobacter baumannii HUMC1 harboring RpoB H535Q mutant assessed as bacterial growth inhibition incubated for 20 hrs by CLSI based microbroth dilution method; format: functional; outline: as §3
[6] = tested on: Acinetobacter baumannii; assay: Antibacterial activity against Acinetobacter baumannii HUMC1 harboring RpoB H535C mutant assessed as bacterial growth inhibition incubated for 20 hrs by CLSI based microbroth dilution method; format: functional; outline: as §3
[7] = Inhibition of transcription in Acinetobacter baumannii HUMC1 using pVT784 as reporter plasmid preincubated for 30 mins followed by reporter plasmid addition and measured after 60 mins by Nano-Glo luciferase assay; format: functional
Outline: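 Cell-free transcription/translation used A. baumannii HUMC1 extract at 1.2 mg/mL, with extract from 2xYT+P culture after a run-off step and dialysis at pH 8.2. Compound was preincubated with extract for 30 min on ice. Reporter plasmid (0.5 nM) was then added and luminescence read after 60 min at 25 °C. Compounds were tested at 8 to 0.002 mg/L in triplicate. IC50 was fit from no-compound-normalized signal.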

[8] = tested on: Acinetobacter baumannii; assay: Antibacterial activity against Acinetobacter baumannii HUMC1 cultured in iron-limited RPMI medium supplemented with 10% FCS assessed as inverse MIC incubated for 20 hrs by CLSI based microbroth dilution method; format: functional; outline: as §1
[9] = Drug accumulation in Acinetobacter baumannii HUMC1 cultured in iron-limited RPMI medium supplemented with 10% FCS measured per 5 ml of culture medium at 0.05 uM incubated for 10 mins by LC-MS/MS analysis; format: ADME
Outline: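 5 mL of suspension was dosed from DMSO stocks (0.002–5 mM) and shaken at 150 rpm for 10 min at 37 °C. Cells were pelleted, washed, and lysed (sucrose/EDTA). LC-MS/MS MRM quantitation used caffeine-normalized standard curves in spiked lysate. Reported as amount per 5 mL; n≥2 independent replicates.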

[10] = tested on: Acinetobacter baumannii; assay: Antibacterial activity against Acinetobacter baumannii HUMC1 harboring RpoB H535Q mutant assessed as fold reduction in MIC incubated for 20 hrs by CLSI based microbroth dilution method relative to rifabutin; format: functional
[11] = tested on: Acinetobacter baumannii; assay: Antibacterial activity against Acinetobacter baumannii HUMC1 harboring RpoB H535C mutant assessed as fold reduction in MIC incubated for 20 hrs by CLSI based microbroth dilution method relative to rifabutin; format: functional
[12] = tested on: Staphylococcus aureus; assay: Antibacterial activity against Staphylococcus aureus USA300 UAMS-1625 assessed as bacterial growth inhibition incubated for 20 hrs by CLSI based microbroth dilution method; format: functional; outline: as §2

Structure (SMILES)	MIC ([1]; HUMC1, 20 h, read-out: MIC)	fold change (FC) [2]	MIC [3]	IC50 [7]	1/MIC [8]	further results
CO[C@H]1/C=C/O[C@@]2(C)Oc3c(C)c(O)c4c(c3C2=O)C2=NC3(CCN(C(C)C)CC3)NC2=C(NC(=O)/C(C)=C\C=C\[C@H](C)[C@H](O)[C@@H](C)[C@@H](O)[C@@H](C)[C@H](OC(C)=O)[C@@H]1C)C4=O	0.002 µg/mL (≈ 0.0024 µM)	2	0.5 µg/mL (≈ 0.6 µM)			
CO[C@H]1/C=C/O[C@@]2(C)Oc3c(C)c(O)c4c(c3C2=O)C2=NC3(CCN(C5CCCCC5)CC3)NC2=C(NC(=O)/C(C)=C\C=C\[C@H](C)[C@H](O)[C@@H](C)[C@@H](O)[C@@H](C)[C@H](OC(C)=O)[C@@H]1C)C4=O	0.016 µg/mL (≈ 0.0183 µM)					fold change (FC) [4]: 2
CO[C@H]1/C=C/O[C@@]2(C)Oc3c(C)c(O)c4c(c3C2=O)C2=NC3(CCN(CCC(C)(C)C)CC3)NC2=C(NC(=O)/C(C)=C\C=C\[C@H](C)[C@H](O)[C@@H](C)[C@@H](O)[C@@H](C)[C@H](OC(C)=O)[C@@H]1C)C4=O	0.06 µg/mL (≈ 0.0686 µM)	2	0.5 µg/mL (≈ 0.571 µM)	0.17 µg/mL (≈ 0.194 µM)	16.67 L/mg	MIC [5]: 1 µg/mL (≈ 1.14 µM); MIC [6]: 1 µg/mL (≈ 1.14 µM); Drug uptake [9]: 9.55 pmol
CO[C@H]1/C=C/O[C@@]2(C)Oc3c(C)c(O)c4c(c3C2=O)C2=NC3(CCN(CC5CCCC5)CC3)NC2=C(NC(=O)/C(C)=C\C=C\[C@H](C)[C@H](O)[C@@H](C)[C@@H](O)[C@@H](C)[C@H](OC(C)=O)[C@@H]1C)C4=O	0.016 µg/mL (≈ 0.0183 µM)					fold change (FC) [4]: 2
CO[C@H]1/C=C/O[C@@]2(C)Oc3c(C)c(O)c4c(c3C2=O)C2=NC3(CCN(C5CC5)CC3)NC2=C(NC(=O)/C(C)=C\C=C\[C@H](C)[C@H](O)[C@@H](C)[C@@H](O)[C@@H](C)[C@H](OC(C)=O)[C@@H]1C)C4=O (stereo in doubt; form 1)	≤ 0.002 µg/mL	2	0.5 µg/mL (≈ 0.602 µM)	0.12 µg/mL (≈ 0.144 µM)	1000 L/mg	MIC [5]: 0.004 µg/mL (≈ 0.00481 µM); MIC [6]: 0.004 µg/mL (≈ 0.00481 µM); fold change (FC) [10]: 2; fold change (FC) [11]: 2; Drug uptake [9]: 24.66 pmol
CO[C@H]1/C=C/O[C@@]2(C)Oc3c(C)c(O)c4c(c3C2=O)C2=NC3(CCN(C)CC3)NC2=C(NC(=O)/C(C)=C\C=C\[C@H](C)[C@H](O)[C@@H](C)[C@@H](O)[C@@H](C)[C@H](OC(C)=O)[C@@H]1C)C4=O	0.016 µg/mL (≈ 0.0199 µM)	2				
CCN1CCC2(CC1)N=C1C(=C3NC(=O)/C(C)=C\C=C\[C@H](C)[C@H](O)[C@@H](C)[C@@H](O)[C@@H](C)[C@H](OC(C)=O)[C@H](C)[C@@H](OC)/C=C/O[C@@]4(C)Oc5c(C)c(O)c(c1c5C4=O)C3=O)N2	0.004 µg/mL (≈ 0.00488 µM)	2				
CO[C@H]1/C=C/O[C@@]2(C)Oc3c(C)c(O)c4c(c3C2=O)C2=NC3(CCN(C5CCCC5)CC3)NC2=C(NC(=O)/C(C)=C\C=C\[C@H](C)[C@H](O)[C@@H](C)[C@@H](O)[C@@H](C)[C@H](OC(C)=O)[C@@H]1C)C4=O (stereo in doubt; form 1)	≤ 0.002 µg/mL	2				
CCC(C)(C)N1CCC2(CC1)N=C1C(=C3NC(=O)/C(C)=C\C=C\[C@H](C)[C@H](O)[C@@H](C)[C@@H](O)[C@@H](C)[C@H](OC(C)=O)[C@H](C)[C@@H](OC)/C=C/O[C@@]4(C)Oc5c(C)c(O)c(c1c5C4=O)C3=O)N2	0.008 µg/mL (≈ 0.00929 µM)	2				
CO[C@H]1/C=C/O[C@@]2(C)Oc3c(C)c(O)c4c(c3C2=O)C2=NC3(CCNCC3)NC2=C(NC(=O)/C(C)=C\C=C\[C@H](C)[C@H](O)[C@@H](C)[C@@H](O)[C@@H](C)[C@H](OC(C)=O)[C@@H]1C)C4=O	0.25 µg/mL (≈ 0.316 µM)		0.5 µg/mL (≈ 0.632 µM)	0.05 µg/mL (≈ 0.0632 µM)	4 L/mg	fold change (FC) [4]: 2; MIC [5]: 1 µg/mL (≈ 1.26 µM); MIC [6]: 1 µg/mL (≈ 1.26 µM); Drug uptake [9]: 0.47 pmol
CO[C@H]1/C=C/O[C@@]2(C)Oc3c(C)c(O)c4c(c3C2=O)C2=NC3(CCN(CCC(C)C)CC3)NC2=C(NC(=O)/C(C)=C\C=C\[C@H](C)[C@H](O)[C@@H](C)[C@@H](O)[C@@H](C)[C@H](OC(C)=O)[C@@H]1C)C4=O	0.016 µg/mL (≈ 0.0186 µM)		0.5 µg/mL (≈ 0.581 µM)			Activity [12]: Active
CO[C@H]1/C=C/O[C@@]2(C)Oc3c(C)c(O)c4c(c3C2=O)C2=NC3(CCN(C(C)(C)C)CC3)NC2=C(NC(=O)/C(C)=C\C=C\[C@H](C)[C@H](O)[C@@H](C)[C@@H](O)[C@@H](C)[C@H](OC(C)=O)[C@@H]1C)C4=O	0.002 µg/mL (≈ 0.00236 µM)		0.5 µg/mL (≈ 0.59 µM)	0.06 µg/mL (≈ 0.0708 µM)	500 L/mg	Activity [12]: Active; Drug uptake [9]: 32.73 pmol
CO[C@H]1/C=C/O[C@@]2(C)Oc3c(C)c(O)c4c(O)c(c(/C=N/N5CCN(C)CC5)c(O)c4c3C2=O)NC(=O)/C(C)=C\C=C\[C@H](C)[C@H](O)[C@@H](C)[C@@H](O)[C@@H](C)[C@H](OC(C)=O)[C@@H]1C [RIFAMPIN]				0.07 µg/mL (≈ 0.0851 µM)	0.25 L/mg	MIC ([1]; HUMC1, read-out: MIC): 4 µg/mL (≈ 4.86 µM); Drug uptake ([9]; BLD = below limit of detection): Bld
CO[C@H]1/C=C/O[C@@]2(C)Oc3c(C)c(O)c4c(c3C2=O)C2=NC3(CCN(c5ccccc5)CC3)NC2=C(NC(=O)/C(C)=C\C=C\[C@H](C)[C@H](O)[C@@H](C)[C@@H](O)[C@@H](C)[C@H](OC(C)=O)[C@@H]1C)C4=O	0.125 µg/mL (≈ 0.144 µM)					fold change (FC) [4]: 2

From ChEMBL document CHEMBL5346932, “Structure-activity relationships of actively FhuE transported rifabutin derivatives with potent activity against Acinetobacter baumannii” (Eur J Med Chem, 2023)
